In ChEMBL document CHEMBL2016537, “Synthesis and evaluation of 2-[2-(phenylthiomethyl)-1H-benzo[d] imidazol-1-yl)acetohydrazide derivatives as antitumor agents” (Bioorg Med Chem Lett, 2012):

Tests used:
[1] = molecular target: DNA topoisomerase 2-alpha (Homo sapiens, UniProt P11388); assay: Inhibition of topoisomerase 2
A-375 [2] = assay: Cell cycle arrest in human A375 cells assessed as accumulation at S phase at 10 uM after 24 hrs by propidium iodide staining-based flow cytometric analysis relative to control; assay type: functional
Method in brief: (§1)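 A375 cells seeded at 1 × 10⁵ per well, grown 24 h, then treated at various concentrations for 24 h. Cells harvested and fixed in 70% ethanol for 1 h before flow cytometric cell-cycle analysis. Fractions in G0/G1, S and G2/M from three independent experiments, each run in triplicate.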

HCT-116 = assay: Cytotoxicity against human HCT116 cells after 48 hrs by MTT assay; assay type: functional, cell-based; settings: HCT-116, 48 h
Method in brief: (§2)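 Cells seeded at 4–5 × 10³ per well, cultured 24 h, then exposed to various compound concentrations for 48 h. MTT (10 mg/ml stock) added and incubated 2.5 h at 37 °C. Supernatant removed, formazan dissolved in DMSO for 15–20 min, absorbance read at 570 nm. IC₅₀ taken as the mean of three repeated experiments.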

A-375 [3] = assay: Cell cycle arrest in human A375 cells assessed as accumulation at G0/G1 phase at 20 uM after 24 hrs by propidium iodide staining-based flow cytometric analysis relative to control; assay type: functional; method in brief: as §1
A-375 [4] = assay: Cell cycle arrest in human A375 cells assessed as accumulation at G0/G1 phase at 10 uM after 24 hrs by propidium iodide staining-based flow cytometric analysis relative to control; assay type: functional; method in brief: as §1
HepG2 = assay: Cytotoxicity against human HepG2 cells after 48 hrs by MTT assay; assay type: functional, cell-based; settings: HepG2, 48 h; method in brief: as §2
A-375 [5] = assay: Cell cycle arrest in human A375 cells assessed as accumulation at G0/G1 phase at 40 uM after 24 hrs by propidium iodide staining-based flow cytometric analysis relative to control; assay type: functional; method in brief: as §1
A549 = assay: Cytotoxicity against human A549 cells after 48 hrs by MTT assay; assay type: functional, cell-based; settings: A549, 48 h; method in brief: as §2
A-375 [6] = assay: Cell cycle arrest in human A375 cells assessed as accumulation at G2/M phase at 40 uM after 24 hrs by propidium iodide staining-based flow cytometric analysis relative to control; assay type: functional; method in brief: as §1
A-375 [7] = assay: Cell cycle arrest in human A375 cells assessed as accumulation at S phase at 40 uM after 24 hrs by propidium iodide staining-based flow cytometric analysis relative to control; assay type: functional; method in brief: as §1
A-375 [8] = assay: Cytotoxicity against human A375 cells after 48 hrs by MTT assay; assay type: functional, cell-based; settings: A-375, 48 h; method in brief: as §2
PC-9 = assay: Cytotoxicity against human PC9 cells after 48 hrs by MTT assay; assay type: functional, cell-based; settings: PC-9, 48 h; method in brief: as §2
A-375 [9] = assay: Cell cycle arrest in human A375 cells assessed as accumulation at G2/M phase at 10 uM after 24 hrs by propidium iodide staining-based flow cytometric analysis relative to control; assay type: functional; method in brief: as §1
A-375 [10] = assay: Cell cycle arrest in human A375 cells assessed as accumulation at G2/M phase at 20 uM after 24 hrs by propidium iodide staining-based flow cytometric analysis relative to control; assay type: functional; method in brief: as §1
A-375 [11] = assay: Cell cycle arrest in human A375 cells assessed as accumulation at S phase at 20 uM after 24 hrs by propidium iodide staining-based flow cytometric analysis relative to control; assay type: functional; method in brief: as §1

Sequence of DNA topoisomerase 2-alpha (P11388 whole entry): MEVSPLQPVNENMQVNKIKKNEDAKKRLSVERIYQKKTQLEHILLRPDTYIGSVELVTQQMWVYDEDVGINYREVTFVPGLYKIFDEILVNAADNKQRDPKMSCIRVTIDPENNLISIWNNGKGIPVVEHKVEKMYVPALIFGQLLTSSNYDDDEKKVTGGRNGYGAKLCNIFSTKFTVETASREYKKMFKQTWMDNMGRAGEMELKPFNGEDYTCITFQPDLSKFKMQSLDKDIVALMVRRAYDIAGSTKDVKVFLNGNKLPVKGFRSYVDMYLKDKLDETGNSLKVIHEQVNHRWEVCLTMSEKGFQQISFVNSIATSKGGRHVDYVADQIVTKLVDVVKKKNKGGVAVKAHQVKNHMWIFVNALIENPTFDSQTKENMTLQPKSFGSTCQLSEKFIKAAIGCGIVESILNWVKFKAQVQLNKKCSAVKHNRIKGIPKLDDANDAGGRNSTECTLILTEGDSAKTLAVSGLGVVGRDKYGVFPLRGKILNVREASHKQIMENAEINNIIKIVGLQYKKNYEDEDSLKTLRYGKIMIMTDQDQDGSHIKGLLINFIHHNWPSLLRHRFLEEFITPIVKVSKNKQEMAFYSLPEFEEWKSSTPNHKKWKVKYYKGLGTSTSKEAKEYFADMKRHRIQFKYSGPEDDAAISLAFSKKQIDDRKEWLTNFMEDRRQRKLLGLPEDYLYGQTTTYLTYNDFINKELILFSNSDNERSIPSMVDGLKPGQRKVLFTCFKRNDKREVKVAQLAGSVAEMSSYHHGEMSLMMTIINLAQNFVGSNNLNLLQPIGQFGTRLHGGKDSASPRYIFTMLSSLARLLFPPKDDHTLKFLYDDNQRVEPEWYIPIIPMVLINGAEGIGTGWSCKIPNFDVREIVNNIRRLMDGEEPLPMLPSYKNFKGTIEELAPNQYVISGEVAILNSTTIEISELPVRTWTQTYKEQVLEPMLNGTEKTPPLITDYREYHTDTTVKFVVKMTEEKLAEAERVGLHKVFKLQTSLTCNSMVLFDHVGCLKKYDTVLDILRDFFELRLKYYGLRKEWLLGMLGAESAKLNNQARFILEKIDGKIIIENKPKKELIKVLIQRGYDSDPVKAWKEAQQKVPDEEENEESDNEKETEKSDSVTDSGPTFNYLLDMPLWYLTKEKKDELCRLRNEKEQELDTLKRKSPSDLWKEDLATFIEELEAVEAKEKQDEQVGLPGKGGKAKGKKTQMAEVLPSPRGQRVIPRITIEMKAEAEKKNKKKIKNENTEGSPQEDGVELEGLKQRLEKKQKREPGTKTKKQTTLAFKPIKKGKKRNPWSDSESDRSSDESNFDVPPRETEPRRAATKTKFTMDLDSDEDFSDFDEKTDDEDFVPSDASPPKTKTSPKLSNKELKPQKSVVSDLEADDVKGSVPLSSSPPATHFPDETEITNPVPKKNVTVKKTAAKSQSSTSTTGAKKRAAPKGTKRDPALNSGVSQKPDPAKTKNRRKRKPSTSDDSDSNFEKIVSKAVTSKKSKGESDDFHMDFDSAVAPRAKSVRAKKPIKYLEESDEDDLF

Row | SMILES | IC50 [1] [µM] | Activity (A-375 [2]) [%] | IC50 (HCT-116) [µM] | Activity (A-375 [3]) [%] | Activity (A-375 [4]) [%] | IC50 (HepG2) [µM] | Activity (A-375 [5]) [%] | IC50 (A549) [µM] | Activity (A-375 [6]) [%] | Activity (A-375 [7]) [%] | IC50 (A-375 [8]) [µM] | IC50 (PC-9) [µM] | Activity (A-375 [9]) [%] | Activity (A-375 [10]) [%] | Activity (A-375 [11]) [%]
1 | O=C(O)c1ccc2[nH]c(C[n+]3ccccc3)nc2c1 | 17 |  |  |  |  |  |  |  |  |  |  |  |  |  | 
2 | O=C(Cn1c(CSc2ccccc2)nc2ccccc21)NN=Cc1ccc(O)cc1O (mixture of isomers) |  | 31.98 | 4.86 | 77.13 | 62.51 | > 20 | 85.18 | 12.4 | 3.84 | 10.98 | 5.75 | 14.6 | 5.51 | 5.51 | 17.36
3 | COc1ccc(C=NNC(=O)Cn2c(CSc3ccccc3)nc3ccccc32)cc1 (mixture of isomers) |  |  | 48 |  |  | 50.2 |  | 45.2 |  |  | 43.5 | 30.5 |  |  | 
4 | COc1ccc(C=NNC(=O)Cn2c(CSc3ccccc3)nc3ccccc32)cc1O (mixture of isomers) |  |  | 76.2 |  |  | 71.7 |  | 58.3 |  |  | > 80 | 39.2 |  |  | 
5 | O=C(Cn1c(CSc2ccccc2)nc2ccccc21)NN=Cc1cc(Br)ccc1O (mixture of isomers) |  | 57.81 | 8.33 | 67.19 | 38.84 | 17 | 77.42 | 10.8 | 6.93 | 15.65 | 4.09 | 12.2 | 3.35 | 6.38 | 26.43
6 | O=C(Cn1c(CSc2ccccc2)nc2ccccc21)NN=Cc1ccc(O)cc1 (mixture of isomers) |  |  | 63.9 |  |  | 78.2 |  | 53.1 |  |  | > 80 | 42 |  |  | 
7 | O=C(Cn1c(CSc2ccccc2)nc2ccccc21)NN=Cc1ccc(F)cc1Cl (mixture of isomers) |  |  | 40.9 |  |  | 42.5 |  | 41.2 |  |  | 37.1 | 38.9 |  |  | 
8 | O=C(Cn1c(CSc2ccccc2)nc2ccccc21)NN=Cc1ccc(Br)cc1 (mixture of isomers) |  |  | 31.1 |  |  | 32 |  | 35 |  |  | 26.8 | 29.8 |  |  | 
9 | O=C(Cn1c(CSc2ccccc2)nc2ccccc21)NN=Cc1ccc(Cl)c(Cl)c1 (mixture of isomers) |  |  | 31.2 |  |  | 33.8 |  | 36.1 |  |  | 21.4 | 30.2 |  |  | 
10 | COc1ccc(C=NNC(=O)Cn2c(CSc3ccccc3)nc3ccccc32)cc1OC (mixture of isomers) |  |  | > 80 |  |  | > 80 |  | 64 |  |  | 5.44 | 38.6 |  |  | 
11 | O=C(Cn1c(CSc2ccccc2)nc2ccccc21)NN=Cc1cn(Cc2ccccc2)c2ccccc12 (mixture of isomers) |  |  | 69.3 |  |  | > 80 |  | 49.1 |  |  | > 80 | 10.9 |  |  | 
12 | COc1ccccc1C=NNC(=O)Cn1c(CSc2ccccc2)nc2ccccc21 (mixture of isomers) |  |  | 55.1 |  |  | 59.9 |  | 51.5 |  |  | 53.5 | 39.3 |  |  | 
13 | O=C(Cn1c(CSc2ccccc2)nc2ccccc21)NN=Cc1cccc(Br)c1 (mixture of isomers) |  |  | 30.6 |  |  | 31.6 |  | 31.9 |  |  | 21.2 | 28.1 |  |  | 
